High-throughput results: PubChem, Broad Institute
SIRT5 block – inhibitors of human sirtuin-5 desuccinylase; Q9NXA8; Purified SirT5, succinyl-peptide AMC, trypsin-coupled fluorescence; inhibition, % at 15 µM; actives 1.1% (n = 330,000); in the data active means inhibition above about 15%; inconclusive means no clear call, values can overlap the other calls
DENV2 CPE – protects cells from dengue virus 2 cytopathic effect; DENV2-infected cells, cytopathic effect rescue, plate reader; CPE inhibition, % at 9.99 µM; actives 1.7% (n = 350,000); in the data active means CPE inhibition above about 20%, passing the limit was not always enough; inconclusive means no clear call, values can overlap the other calls; tested in BHK-21 cells;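 further: 0% = median of neutral control wells and 100% = median of positive control wells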
E-sel inducer – E-selectin induction on HUVECs. P16581. HUVEC E-selectin immunofluorescence imaging; normalized: neutral wells 0, TNF-alpha wells 100. activation, % at 7.58 µM. actives 0.37% (n = 260,000);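 active means mean E-selectin-positive cell signal at least 10% of the positive control, reached in at least 60% of replicates, without over 20% cell loss; inconclusive means no rule given, readout overlaps actives, possibly toxicity-flagged; inactive means the rest, including those meeting only one limit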
Target sequence (P16581 whole entry, looked up): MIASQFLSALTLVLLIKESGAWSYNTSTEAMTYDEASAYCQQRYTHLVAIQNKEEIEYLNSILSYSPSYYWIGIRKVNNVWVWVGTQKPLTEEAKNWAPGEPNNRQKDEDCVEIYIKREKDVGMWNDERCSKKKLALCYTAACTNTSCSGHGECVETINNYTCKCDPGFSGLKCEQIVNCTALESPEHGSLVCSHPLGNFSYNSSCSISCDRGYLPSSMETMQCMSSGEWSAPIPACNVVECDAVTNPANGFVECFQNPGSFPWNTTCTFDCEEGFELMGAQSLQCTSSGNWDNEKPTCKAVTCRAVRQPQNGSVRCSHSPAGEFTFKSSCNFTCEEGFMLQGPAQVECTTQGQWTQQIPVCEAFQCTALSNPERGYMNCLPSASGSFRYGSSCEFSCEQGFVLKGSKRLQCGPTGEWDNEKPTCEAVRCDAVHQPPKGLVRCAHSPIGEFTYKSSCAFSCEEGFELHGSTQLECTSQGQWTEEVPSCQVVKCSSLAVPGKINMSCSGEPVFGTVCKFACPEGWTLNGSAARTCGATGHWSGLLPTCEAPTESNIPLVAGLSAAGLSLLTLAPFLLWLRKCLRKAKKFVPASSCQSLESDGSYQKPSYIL
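System: HUVEC, human umbilical vein endothelial cells; quantity: 3,000 cells/well; buffer or medium: EGM-2 medium, gelatin-coated wells; dosing: single-point compound dose; detection: immunofluorescence imaging; evaluation: % PE-positive cells; benchmarks: TNF-alpha, DMSO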
* = called active by the depositor; ? = inconclusive; · = not tested or not shown. Shown are actives, neighbours in structure and some others; about 2.8% of the full set was active somewhere.

SMILES	SIRT5 block	DENV2 CPE	E-sel inducer
COc1ccc(S(=O)(=O)Nc2ccc3c(c2)C(=O)N([C@@H](C)CO)C[C@H](C)[C@@H](CN(C)S(=O)(=O)c2c(C)noc2C)OCCCC[C@@H](C)O3)cc1	0.1	-5.1	·
CC(=O)N(C)C[C@@H]1Oc2cc(-c3ccncc3)ccc2S(=O)(=O)N([C@H](C)CO)C[C@@H]1C	-0.4	29.3*	0.7
CCCN(C)C[C@H]1OCCCC[C@@H](C)Oc2ccc(NC(=O)c3ccccc3)cc2C(=O)N([C@@H](C)CO)C[C@H]1C	·	·	0.0
O=C(N/N=C/c1ccccn1)c1cc(-c2ccc(Cl)s2)[nH]n1	-2.1	6.8	-0.1
Cc1ccccc1S(=O)(=O)N1CC[C@@H]2[C@H]1c1cc(-c3cccc(F)c3)ccc1N(C)[C@H]2CO	·	21.7*	0.1
CO[C@H]1CC[C@@H]2CCN(C)C(=O)[C@@H](C)CN(C)C(=O)c3cccc(C#N)c3OC[C@H]1O2	2.8	0.2	0.2
C[C@@H]1CN([C@H](C)CO)C(=O)c2cc(NS(=O)(=O)c3cn(C)cn3)ccc2O[C@@H](C)CCCCO[C@@H]1CN(C)S(=O)(=O)c1ccc(F)cc1	-0.7	8.9	·
C[C@H]1CN([C@@H](C)CO)C(=O)c2cc(NC(=O)CCN3CCOCC3)ccc2O[C@@H]1CN(C)C(=O)NC1CCCCC1	-1.4	-6.4	9.5
Cc1noc(C)c1NC(=O)Nc1cccc2c1O[C@H](CN(C)S(=O)(=O)c1ccc(Cl)cc1)[C@H](C)CN([C@H](C)CO)C2=O	5.4	1.7	-0.3
COCC(=O)N(C)C[C@@H]1Oc2cc(C#CC(C)(C)O)ccc2S(=O)(=O)N([C@H](C)CO)C[C@@H]1C	-1.3	11.3	-0.1
CO[C@H]1CN(C)C(=O)c2cc(NC(=O)Nc3ccccc3Cl)ccc2OC[C@@H](C)NC[C@@H]1C	6.0	30.8*	0.0
Cc1cc(/C=C2/NC(=O)N(Cc3ccccc3F)C2=O)c(C)n1C(C)C	112.2*	3.2	-0.1
CCCNC(=O)N1[C@@H]2CNC[C@H]1C2c1ccc(-c2ccc(C)cc2)cc1 (stereo partly drawn)	·	37.9*	-0.1
COc1ccc(S(=O)(=O)Nc2ccc3c(c2)C(=O)N([C@H](C)CO)C[C@H](C)[C@@H](CN(C)C(=O)Cc2ccccc2)OCCCC[C@@H](C)O3)cc1	1.2	10.0	-0.3
CCOC(=O)C(NC(=O)Nc1ccc(Cl)cn1)(Oc1ccc(F)cc1)C(F)(F)F (stereo not drawn)	2.6	77.6*	·
COc1ccc(CN(C)C[C@@H]2Oc3c(NC(=O)Nc4ccccc4)cccc3C(=O)N([C@H](C)CO)C[C@H]2C)cc1	6.3	29.5*	1.7
CO[C@@H]1CN(C)C(=O)c2ccc(NS(=O)(=O)c3ccccc3)cc2OC[C@H](C)N(C)C[C@H]1C	-1.5	25.0*	-0.2
C[C@@H]1CN([C@@H](C)CO)C(=O)c2cc(NC(=O)Nc3ccc4c(c3)OCO4)ccc2O[C@@H](C)CCCCO[C@@H]1CN(C)S(=O)(=O)c1cn(C)cn1	-2.5	-4.8	-0.1
O=C(CCN1CCCCC1)N[C@@H]1CC[C@@H](CCNC(=O)c2cc(Cl)cc(Cl)c2)O[C@H]1CO	-4.0	7.0	-0.4
CCCCCCN1C[C@@H](O)[C@H](n2cc(C3CC3)nn2)C[C@@H]1c1ccc(OC)cc1	1.6	-3.4	·
CC=Cc1ccc2n(c1=O)C[C@H]1[C@H](CO)[C@@H](C(=O)NC3CCCC3)N(CCC)[C@@H]21 (mixture of isomers)	-0.9	-8.3	-0.3
COc1ccc(CN(C)C[C@H]2OCCCC[C@@H](C)Oc3ccc(NC(=O)Nc4cccc5ccccc45)cc3C(=O)N([C@@H](C)CO)C[C@@H]2C)cc1	0.1	-8.1	0.0
C[C@@H]1CN([C@@H](C)CO)C(=O)c2cc(NC(=O)C3CCCCC3)ccc2O[C@@H]1CN(C)Cc1ccc(-c2ccccc2)cc1	3.1	0.7	-0.2
OCC[C@H]1C[C@@H](O)[C@H](O)[C@@]2(CCCO2)O1	-1.5	59.0*	0.0
O=C(CN1CCOCC1)NCC[C@@H]1CC[C@H](NC(=O)Nc2ccc(F)cc2)[C@H](CO)O1	25.9*	-1.7	-1.7
SMILES	SIRT5 block	DENV2 CPE	E-sel inducer
C[C@H](CO)N1C[C@H](C)[C@H](CN(C)Cc2ccccc2)OCc2ccccc2-c2ccccc2C1=O	4.2	-8.7	0.0
COC(=O)C1=CN(Cc2ccc(OC)c(OC)c2)C=C(C(=O)OC)C1c1ccc(F)cc1	17.7*	-2.2	·
CCCC(=O)Nc1ccc2c(c1)C(=O)N(C)C[C@@H](OC)[C@H](C)CN(CCc1ccccc1)[C@@H](C)CO2	3.6	15.7	-0.1
CCCNC(=O)N1C[C@@H](O)COC[C@H]2O[C@@H](CC(=O)N3CCC(Cc4ccccc4)CC3)CC[C@@H]21	-0.3	-0.9	0.2
Cc1noc(C)c1NC(=O)N(C)C[C@@H]1Oc2ccc(NS(=O)(=O)c3c(C)noc3C)cc2C(=O)N([C@@H](C)CO)C[C@@H]1C	·	·	-9.9
O=C(c1ccccc1)N(Cc1ccccc1)Cc1ccccc1	0.5	2.5	0.0
O=C(NCC(c1ccco1)N1CCN(c2ccccc2)CC1)C(=O)NC1CCCCC1 (stereo not drawn)	-3.4	-6.4	·
C[C@H]1CN([C@@H](C)CO)C(=O)c2cccc(NC(=O)c3ccc(-c4nccs4)cc3)c2O[C@H]1CN(C)Cc1ccc(Oc2ccccc2)cc1	21.0*	2.3	?
C[C@@H]1CN([C@@H](C)CO)C(=O)c2cccc(NS(C)(=O)=O)c2O[C@@H]1CN(C)Cc1ccncc1	-4.1	11.9	-3.2
COc1cccc(NC(=O)N(C)C[C@@H]2Oc3cc(/C=C/c4ccccc4)ccc3S(=O)(=O)N([C@H](C)CO)C[C@@H]2C)c1	2.0	-1.1	0.0
C/C=C/c1ccc([C@H]2[C@@H](CO)N(CC3CC3)[C@@H]2CNC(=O)NC(C)C)cc1	4.0	24.3*	0.1
CCC1=C2CC[C@H]3C(=O)N(C)C(=O)[C@H]3[C@H]2[C@@]2(Cc3ccccc3)C(=NCCOC)OC(=O)N2C1=O	-0.3	40.3*	-0.1
COc1ccc(NC(=O)Nc2ccc3c(c2)[C@H]2C[C@@H](CC(=O)N(C)C)O[C@@H](CO)[C@H]2O3)cc1	-0.7	?	0.0
CC(=O)Nc1ccc(NC(=O)C(C)n2nc([N+](=O)[O-])c(Br)c2C)cc1 (stereo not drawn)	-2.5	-3.3	·
CO[C@@H]1CN(C)C(=O)c2cc(NC(=O)Nc3cc(Cl)cc(Cl)c3)ccc2OC[C@@H](C)NC[C@@H]1C	·	·	0.2
O=C(c1cccc(F)c1)N1CCC2(CC1)NCCc1[nH]cnc12	2.0	5.0	·
COc1ccc(NC(=O)Nc2ccc3c(c2)C(=O)N([C@@H](C)CO)C[C@H](C)[C@@H](CN(C)Cc2ccc(C(=O)O)cc2)OCCCC[C@@H](C)O3)cc1	0.1	-7.4	-0.2
CN1C(=O)c2cc(NC(=O)NC3CCCC3)ccc2OC[C@@H]2O[C@@H](CC(=O)NC3CCC3)CC[C@@H]21	-7.6	6.6	0.0
Nc1c(-c2ccccc2)nc2ncccn12	-0.4	27.7*	-0.3
COc1ccc(C#Cc2ccc3c(c2)[C@]2(C(=O)N3)[C@H](c3ccc(OCCO)cc3)N3[C@H](c4ccccc4)[C@H](c4ccccc4)OC(=O)[C@H]3[C@@H]2C(=O)NC[C@H](O)c2ccccc2)cc1	2.3	4.5	·
